Experimental data from ChEMBL document CHEMBL1152782, “Rational modification of a candidate cancer drug for use against Chagas disease” (J Med Chem, 2009).
Calls of active or inactive are those of the source. The rule behind the calls is not given here.

Tests used:
[1] = Ratio of IC50 for rat recombinant protein farnesyltransferase to EC50 for Trypanosoma cruzi Tulahuen expressing beta-galactosidase
Trypanosoma cruzi [2] = experiment: Antitrypanosomal activity against Trypanosoma cruzi Tulahuen amastigotes expressing beta-galactosidase in mouse 3T3 fibroblast after 7 days by […]; assay type: functional, organism-based; details: 168 h
[3] = Inhibition of rat recombinant protein farnesyltransferase expressed in Sf9 cells by [3H]-scintillation proximity assay
[4] = target: T1, Lanosterol 14-alpha demethylase (Homo sapiens, UniProt Q16850); experiment: Inhibition of human sterol 14-alpha-demethylase assessed as drug/enzyme molar ratio required to produce 50 percent decrease in turnover number
T1 sequence (Q16850 whole entry): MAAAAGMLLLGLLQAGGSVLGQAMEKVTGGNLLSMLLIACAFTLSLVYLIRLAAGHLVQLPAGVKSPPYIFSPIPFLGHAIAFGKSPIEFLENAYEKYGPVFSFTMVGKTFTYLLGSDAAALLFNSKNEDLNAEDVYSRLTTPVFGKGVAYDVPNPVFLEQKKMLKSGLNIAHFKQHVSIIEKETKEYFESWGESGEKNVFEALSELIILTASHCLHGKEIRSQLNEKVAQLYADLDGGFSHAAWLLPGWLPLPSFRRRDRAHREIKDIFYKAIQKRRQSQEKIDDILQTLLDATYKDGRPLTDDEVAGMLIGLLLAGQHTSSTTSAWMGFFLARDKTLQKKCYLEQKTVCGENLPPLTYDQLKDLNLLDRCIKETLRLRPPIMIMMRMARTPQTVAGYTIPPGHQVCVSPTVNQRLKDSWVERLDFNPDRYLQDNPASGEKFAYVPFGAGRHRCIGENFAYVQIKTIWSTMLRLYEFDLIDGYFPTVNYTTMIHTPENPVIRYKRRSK

[5] = target: Sterol 14-alpha demethylase (Trypanosoma cruzi (strain CL Brener)) (UniProt Q7Z1V1); experiment: Inhibition of Trypanosoma cruzi recombinant sterol 14-alpha-demethylase assessed as drug/enzyme molar ratio required to produce 50 percent decrease in turnover number
Chain of Sterol 14-alpha demethylase (Trypanosoma cruzi (strain CL Brener)) (Q7Z1V1 whole entry, looked up): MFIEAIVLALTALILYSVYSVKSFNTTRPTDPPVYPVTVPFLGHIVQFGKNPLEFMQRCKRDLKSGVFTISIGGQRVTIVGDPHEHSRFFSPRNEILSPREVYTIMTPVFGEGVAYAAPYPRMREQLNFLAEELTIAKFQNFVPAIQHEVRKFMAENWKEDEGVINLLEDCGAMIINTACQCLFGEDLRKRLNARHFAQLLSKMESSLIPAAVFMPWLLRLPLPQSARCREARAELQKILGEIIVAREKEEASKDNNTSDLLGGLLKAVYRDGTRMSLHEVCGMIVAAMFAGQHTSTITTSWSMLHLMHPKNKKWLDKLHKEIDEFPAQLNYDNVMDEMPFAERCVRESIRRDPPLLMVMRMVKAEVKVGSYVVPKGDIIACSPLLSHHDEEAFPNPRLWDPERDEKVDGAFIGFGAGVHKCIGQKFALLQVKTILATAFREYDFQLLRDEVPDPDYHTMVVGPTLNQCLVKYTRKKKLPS

Cytochrome P450 3A4 = Cytochrome P450 3A4 (Homo sapiens, UniProt P08684); experiment: Inhibition of human recombinant CYP3A4; assay type: ADME
Chain of Cytochrome P450 3A4 (P08684 whole entry): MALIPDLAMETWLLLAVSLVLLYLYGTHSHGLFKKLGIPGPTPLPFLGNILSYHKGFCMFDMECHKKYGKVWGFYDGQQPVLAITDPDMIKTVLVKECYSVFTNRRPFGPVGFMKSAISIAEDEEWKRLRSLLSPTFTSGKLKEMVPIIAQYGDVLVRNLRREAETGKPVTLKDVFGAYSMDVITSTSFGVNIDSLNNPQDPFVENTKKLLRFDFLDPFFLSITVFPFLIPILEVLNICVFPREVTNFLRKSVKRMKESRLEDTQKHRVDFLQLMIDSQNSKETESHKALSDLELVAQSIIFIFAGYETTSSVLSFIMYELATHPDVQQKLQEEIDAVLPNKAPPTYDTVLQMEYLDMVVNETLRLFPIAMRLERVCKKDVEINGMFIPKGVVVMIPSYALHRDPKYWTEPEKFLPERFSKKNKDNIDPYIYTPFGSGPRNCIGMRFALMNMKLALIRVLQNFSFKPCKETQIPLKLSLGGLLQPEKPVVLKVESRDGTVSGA

Trypanosoma cruzi [6] = experiment: Antitrypanosomal activity against Trypanosoma cruzi Tulahuen trypomastigotes infected in BALB/c mouse assessed as suppression of parasitemia at 100 mg/kg, po after 7 days of infection for 8 to 27 days measured weekly for 8 weeks by microscopy; assay type: functional, organism-based; design: dose 100 mg/kg
Summary of the method: (§1)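 Female BALB/c mice (7–8 weeks) infected subcutaneously with 5×10^3 Tulahuen trypomastigotes; oral gavage from day 8, groups of 5–6, for 20 days. Benznidazole 100 mg/kg once daily days 8–27; test agents 100 mg/kg twice daily days 8–13 then 50 mg/kg twice daily days 14–27; vehicle 20% hydroxypropyl beta-cyclodextrin twice daily. Parasitemia counted in 5 μL tail blood over 50 high-powered fields.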

Trypanosoma cruzi [7] = experiment: (§2) Antitrypanosomal activity against Trypanosoma cruzi Tulahuen trypomastigotes infected in BALB/c mouse assessed as suppression of parasitemia at 100 mg/kg, po twice a day after 7 days of infection for 8 to 13 days and 50 mg/kg, po for 14 to 27 days measured weekly for 8 weeks by microscopy; assay type: functional, organism-based
Summary of the method: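 Female BALB/c mice, 7–8 weeks old, infected s.c. with 5×10^3 Tulahuen trypomastigotes; parasitemic by day 7. From day 8, groups of 5–6 were gavaged 100 mg/kg twice daily (days 8–13), then 50 mg/kg twice daily (days 14–27), in 20% w/v hydroxypropyl-β-cyclodextrin. Parasitemia read in 5 μL tail blood over 50 high-power fields. Day-103 cardiac blood cultured at 28 °C, checked weekly for 8 weeks.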

[8] = Elimination half life in BALB/c mouse at 50 mg/kg, po; assay type: ADME, organism-based; design: dose 50 mg/kg, route oral; details: in vivo, read-out: beta t1/2 (converted)
Summary of the method: (§3)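 Single oral gavage dose of 50 mg/kg, suspended at 10 mg/ml in 20% (w/v) hydroxypropyl beta-cyclodextrin, to uninfected female BALB/c mice (7–8 weeks, ~20 g); timed tail blood, plasma extracted with acetonitrile using an internal standard, quantified by reversed-phase LC-MS (electrospray ion trap); three mice averaged.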

Mus musculus = experiment: Toxicity in BALB/c mouse at 50 mg/kg, po administered twice a day; assay type: organism-based; design: dose 50 mg/kg, route oral; details: in vivo
Summary of the method: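 Infected female BALB/c mice given oral gavage in 20% hydroxypropyl beta-cyclodextrin, 100 mg/kg twice daily days 8–13 then 50 mg/kg twice daily days 14–27; monitored for weight loss and adverse effects.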

[9] = Cmax in BALB/c mouse at 50 mg/kg, po; assay type: ADME, organism-based; design: dose 50 mg/kg, route oral; details: in vivo; summary of the method: as §3
Trypanosoma cruzi [10] = experiment: as §2, with “parasitemia in blood culture” for “parasitemia”, “after 100 days” for “weekly for 8 weeks”; assay type: functional, organism-based; summary of the method: as §1
[11] = Terminal half life in po dosed human administered twice a day; assay type: ADME, organism-based; details: in vivo, read-out: beta t1/2 (converted)

For Cn1cncc1[C@@](N)(c1ccc2ccccc2c1)c1ccc2c(c1)c(-c1cccc(Cl)c1)cc(=O)n2C, the Ratio IC50/EC50 [1] was 0.4, the EC50 (Trypanosoma cruzi [2]) was 45 nM and the IC50 [3] was 17 nM.
Cn1cncc1[C@@](N)(c1ccc(Cl)cc1)c1ccc2c(c1)c(-c1ccccc1)cc(=O)n2C showed a Ratio IC50/EC50 [1] of 0.3, an EC50 (Trypanosoma cruzi [2]) of 12 nM and an IC50 [3] of 4 nM.
In the case of Cc1c(Cl)cccc1-c1cc(=O)n(C)c2ccc([C@](N)(c3ccc(Cl)cc3)c3cncn3C)cc12 (racemic), the Ratio IC50/EC50 [1] is reported as 14, the Activity [4] is reported as over 100 and the EC50 (Trypanosoma cruzi [2]) is reported as 21 nM. It also gave an Activity [5] of 0.65, an IC50 [3] of 294 nM and an IC50 (Cytochrome P450 3A4) of 1300 nM.
Work on Cc1ccccc1-c1cc(=O)n(C)c2ccc([C@](N)(c3ccc(Cl)cc3)c3cncn3C)cc12 (racemic) yielded a Ratio IC50/EC50 [1] of 13, an EC50 (Trypanosoma cruzi [2]) of 23 nM and an IC50 [3] of 300 nM. The IC50 (Cytochrome P450 3A4) was 1350 nM.
In the case of Cn1cncc1[C@@](N)(c1ccc(Cl)cc1)c1ccc2c(c1)c(-c1cccc3ccccc13)cc(=O)n2C (racemic), the Activity [4] is reported as over 100, the EC50 (Trypanosoma cruzi [2]) is reported as 22 nM and the Activity [5] is reported as 0.85. For the same molecule, the IC50 [3] was 485 nM.
With CO[C@](c1ccc(Cl)cc1)(c1ccc2c(c1)c(-c1cccc(Cl)c1C)cc(=O)n2C)c1cncn1C (racemic) the Activity (Trypanosoma cruzi [6]) was “Active”, the Activity (Trypanosoma cruzi [7]) was “Active” and the half-life [8] was 4 h. For the same molecule, the Activity (Mus musculus) was “Non-toxic”, the Ratio IC50/EC50 [1] was over 8300 and the Activity [4] was 48. For the same molecule, the Cmax [9] was 5 µM, the EC50 (Trypanosoma cruzi [2]) was 0.6 nM and the Activity (Trypanosoma cruzi [10]) was “Active”. For the same molecule, the Activity [5] was 0.62, the IC50 [3] was over 5000 nM and the IC50 (Cytochrome P450 3A4) was 870 nM.
With Cc1cc([C@@](N)(c2ccc3c(c2)c(-c2cccc(Cl)c2)cc(=O)n3C)c2cncn2C)ccc1Cl (racemic) the Ratio IC50/EC50 [1] was 0.6, the EC50 (Trypanosoma cruzi [2]) was 23 nM and the IC50 [3] was 13 nM.
Work on Cn1cncc1[C@](N)(c1ccc(Cl)cc1)c1ccc2c(c1)c(-c1cccc(Cl)c1)cc(=O)n2C [(S)-TIPIFARNIB] yielded an Activity [4] of over 100 and an Activity [5] of 0.74.
For CC(=O)N1CCN(c2ccc(OCC3COC(Cn4ccnc4)(c4ccc(Cl)cc4Cl)O3)cc2)CC1 (configuration not stated) [KETOCONAZOLE], the Activity [4] was 2.3, the EC50 (Trypanosoma cruzi [2]) was 0.3 nM and the Activity [5] was 0.75.
For CC[C@@H]([C@H](C)O)n1ncn(-c2ccc(N3CCN(c4ccc(OC[C@@H]5CO[C@@](Cn6cncn6)(c6ccc(F)cc6F)C5)cc4)CC3)cc2)c1=O [POSACONAZOLE], the EC50 (Trypanosoma cruzi [2]) was 0.3 nM.
For Cn1cncc1[C@@](N)(c1ccc(Cl)cc1)c1ccc2c(c1)c(-c1cccc(Cl)c1)cc(=O)n2C [TIPIFARNIB], the half-life [11] was 16 h, the Activity (Trypanosoma cruzi [7]) was “inactive” and the Activity [4] was over 100. It also gave an EC50 (Trypanosoma cruzi [2]) of 4 nM, an Activity [5] of 0.48 and an IC50 [3] of 0.7 nM.
